ChEMBL document CHEMBL4428035, “Urea derivates of ursolic, oleanolic and maslinic acid induce apoptosis and are selective cytotoxic for several human tumor cell lines” (Eur J Med Chem, 2016)
Calls of active or inactive are those of the source. The calls are words filed in the database; no cut-off is given here.

Columns and labels:
A2780 [1] = test: Cell cycle arrest in human A2780 cells assessed as decrease in G1/G0 phase at 10 uM after 48 hrs by FACS analysis; format: functional, cell-based
How it was run: (§1)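 Living A2780 cells treated with 10 µM test agent for 24 h and 48 h, then examined for cell-cycle distribution by FACS. Phase populations (Sub-G1, G1/G0, S, G2/M) were quantified by model fitting and expressed as arithmetic means of the population distribution (%).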

SW-1736 = test: Cytotoxicity against human SW1736 cells assessed as reduction in cell proliferation after 96 hrs by sulforhodamine B assay; format: functional, cell-based; conditions: SW-1736, 96 h
A2780 [2] = test: Cell cycle arrest in human A2780 cells assessed as increase in subG1 phase at 10 uM after 48 hrs by FACS analysis; format: functional, cell-based; how it was run: as §1
A2780 [3] = test: Cell cycle arrest in human A2780 cells assessed as decrease in G1/G0 phase at 10 uM after 24 hrs by FACS analysis; format: functional, cell-based; how it was run: as §1
A2780 [4] = test: Induction of apoptosis in human A2780 cells assessed as secondary necrotic cells at 10 uM after 24 hrs by Annexin V/propidium iodide staining based flow cytometry relative to control; format: functional
How it was run: (§2)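 Annexin V/propidium iodide staining of A2780 cells exposed to 10 µM compound for 24 h and 48 h, read by flow cytometry. Viable, apoptotic, necrotic and secondary-necrotic fractions were reported as relative changes versus untreated control (%).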

A2780 [5] = test: Cell cycle arrest in human A2780 cells assessed as decrease in G2/M phase at 10 uM after 24 hrs by FACS analysis; format: functional, cell-based; how it was run: as §1
518A2 = test: Cytotoxicity against human 518A2 cells assessed as reduction in cell proliferation after 96 hrs by sulforhodamine B assay; format: functional, cell-based; conditions: 518A2, 96 h
A2780 [6] = test: Cell cycle arrest in human A2780 cells assessed as decrease in S phase at 10 uM after 48 hrs by FACS analysis; format: functional, cell-based; how it was run: as §1
MCF7 = test: Cytotoxicity against human MCF7 cells assessed as reduction in cell proliferation after 96 hrs by sulforhodamine B assay; format: functional, cell-based; conditions: MCF7, 96 h
A2780 [7] = test: Cell cycle arrest in human A2780 cells assessed as increase in S phase at 10 uM after 24 hrs by FACS analysis; format: functional, cell-based; how it was run: as §1
A2780 [8] = test: Induction of apoptosis in human A2780 cells assessed as viable cells at 10 uM after 24 hrs by Annexin V/propidium iodide staining based flow cytometry relative to control; format: functional; conditions: A2780, 24 h, read-out: Activity; how it was run: as §2
A2780 [9] = test: Cytotoxicity against human A2780 cells assessed as reduction in cell proliferation after 96 hrs by sulforhodamine B assay; format: functional, cell-based; conditions: A2780, 96 h
NIH3T3 = test: Cytotoxicity against mouse NIH/3T3 cells assessed as reduction in cell proliferation after 96 hrs by sulforhodamine B assay; format: ADME, cell-based; conditions: NIH3T3, 96 h
HT-29 = test: Cytotoxicity against human HT-29 cells assessed as reduction in cell proliferation after 96 hrs by sulforhodamine B assay; format: functional, cell-based; conditions: HT-29, 96 h
A2780 [10] = test: Induction of apoptosis in human A2780 cells assessed as necrotic cells at 10 uM after 24 hrs by Annexin V/propidium iodide staining based flow cytometry relative to control; format: functional; how it was run: as §2
A2780 [11] = test: Induction of apoptosis in human A2780 cells assessed as apoptotic cells at 10 uM after 24 hrs by Annexin V/propidium iodide staining based flow cytometry relative to control; format: functional; how it was run: as §2
A549 = test: Cytotoxicity against human A549 cells assessed as reduction in cell proliferation after 96 hrs by sulforhodamine B assay; format: functional, cell-based; conditions: A549, 96 h
A2780 [12] = test: Induction of apoptosis in human A2780 cells assessed as caspase-3 activation up to 72 hrs by flow cytometry; format: functional, cell-based
How it was run: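 Caspase activation in A2780 cells was measured by flow cytometry after 24, 48 and 72 h of treatment.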

A2780 [13] = test: Induction of apoptosis in human A2780 cells assessed as secondary necrotic cells at 10 uM after 48 hrs by Annexin V/propidium iodide staining based flow cytometry relative to control; format: functional; how it was run: as §2
A2780 [14] = test: Induction of apoptosis in human A2780 cells assessed as necrotic cells at 10 uM after 48 hrs by Annexin V/propidium iodide staining based flow cytometry relative to control; format: functional; how it was run: as §2
FaDu = test: Cytotoxicity against human FADU cells assessed as reduction in cell proliferation after 96 hrs by sulforhodamine B assay; format: functional, cell-based
A2780 [15] = test: Induction of apoptosis in human A2780 cells assessed as viable cells at 10 uM after 48 hrs by Annexin V/propidium iodide staining based flow cytometry relative to control; format: functional; conditions: A2780, 48 h, read-out: Activity; how it was run: as §2
A2780 [16] = test: Induction of apoptosis in human A2780 cells assessed as apoptotic cells at 10 uM after 48 hrs by Annexin V/propidium iodide staining based flow cytometry relative to control; format: functional; how it was run: as §2
[17] = Selectivity index, ratio of EC50 for mouse NIH/3T3 cells to EC50 for human HT-29 cells; conditions: NIH/3T3 cells versus HT-29 cells
[18] = Selectivity index, ratio of EC50 for mouse NIH/3T3 cells to EC50 for human 518A2 cells
[19] = Selectivity index, ratio of EC50 for mouse NIH/3T3 cells to EC50 for human FADU cells
[20] = Selectivity index, ratio of EC50 for mouse NIH/3T3 cells to EC50 for human SW1736 cells
[21] = Selectivity index, ratio of EC50 for mouse NIH/3T3 cells to EC50 for human MCF7 cells; conditions: NIH/3T3 cells versus MCF7 cells
[22] = Selectivity index, ratio of EC50 for mouse NIH/3T3 cells to EC50 for human A2780 cells; conditions: NIH/3T3 cells versus A2780 cells
[23] = Selectivity index, ratio of EC50 for mouse NIH/3T3 cells to EC50 for human A549 cells; conditions: NIH/3T3 cells versus A549 cells

Structure (SMILES)	Activity (A2780 [1])	EC50 (SW-1736)	Activity (A2780 [2])	Activity (A2780 [3])	Activity (A2780 [4])	Activity (A2780 [5])	EC50 (518A2)	Activity (A2780 [6])	EC50 (MCF7)	Activity (A2780 [7])	change in viable cells vs control (%) at 10 µM (A2780 [8])	EC50 (A2780 [9])	EC50 (NIH3T3)	EC50 (HT-29)	Activity (A2780 [10])	Activity (A2780 [11])	EC50 (A549)	Activity (A2780 [13])	Activity (A2780 [14])	EC50 (FaDu)	further results
CC(=O)O[C@H]1C[C@]2(C)[C@H]3CC=C4[C@@H]5CC(C)(C)CC[C@]5(NC(=O)Nc5ccccc5)CC[C@@]4(C)[C@]3(C)CC[C@H]2C(C)(C)[C@H]1OC(C)=O	Active	2.8 µM	Active	Active	11%	Active	1200 nM	Active	2.8 µM	Active	-43%	900 nM	> 120 µM	2.3 µM	-1%	33%	4.4 µM				Activity (A2780 [12]): inactive
CC(=O)O[C@H]1C[C@]2(C)[C@H]3CC=C4[C@@H]5CC(C)(C)CC[C@]5(C(=O)NCc5ccccc5)CC[C@@]4(C)[C@]3(C)CC[C@H]2C(C)(C)[C@@H]1OC(C)=O	Active	5.2 µM	Active	Active	9%	Active	2300 nM	Active	7.6 µM	Active	-12%	1100 nM	7.7 µM	5.2 µM	1%	4%	8.8 µM	29%	0%	3.3 µM	viability at 10 µM (A2780 [15]): -75%; Activity (A2780 [16]): 45%
CC(=O)O[C@@H]1[C@H](OC(C)=O)C[C@]2(C)[C@H]3CC=C4[C@@H]5CC(C)(C)CC[C@]5(C(=O)NCc5ccccc5)CC[C@@]4(C)[C@]3(C)CC[C@H]2C1(C)C	Active	20.7 µM	Active	Active	10%	Active	5700 nM	Active	7.8 µM	Active	-16%	1900 nM	11.4 µM	7.7 µM	1%	5%	15.6 µM	20%	-1%	5.5 µM	viability at 10 µM (A2780 [15]): -65%; Activity (A2780 [16]): 45%
COCCO[C@@H]1C[C@]2(C)[C@H]3CC=C4[C@@H]5CC(C)(C)CC[C@]5(C(=O)NCc5ccccc5)CC[C@@]4(C)[C@]3(C)CC[C@H]2C(C)(C)[C@H]1OCCOC		4.6 µM					3500 nM		6.8 µM			2700 nM	15.5 µM	4.9 µM			4.9 µM				selectivity ratio [17]: 5; Ratio EC50 [18]: 5; Ratio EC50 [19]: 5; Ratio EC50 [20]: 5; selectivity ratio [21]: 5; selectivity ratio [22]: 5; selectivity ratio [23]: 5
CC(=O)O[C@H]1C[C@]2(C)[C@H]3CC=C4[C@@H]5CC(C)(C)CC[C@]5(C(=O)NCc5ccccc5)CC[C@@]4(C)[C@]3(C)CC[C@H]2C(C)(C)[C@H]1OC(C)=O	Active	3.4 µM	Active	Active	6%	Active	900 nM	Active	3.5 µM	Active	-11%	500 nM	9.4 µM	3.7 µM	-1%	5%	5.6 µM	23%	1%	2 µM	viability at 10 µM (A2780 [15]): -79%; Activity (A2780 [16]): 55%
COCO[C@@H]1C[C@]2(C)[C@H]3CC=C4[C@@H]5CC(C)(C)CC[C@]5(C(=O)NCc5ccccc5)CC[C@@]4(C)[C@]3(C)CC[C@H]2C(C)(C)[C@H]1O		5.4 µM					3200 nM		5.5 µM				16.5 µM	5.2 µM			12.8 µM			3.3 µM	selectivity ratio [17]: 5; selectivity ratio [21]: 5; selectivity ratio [22]: 5; selectivity ratio [23]: 5
